From ChEMBL document CHEMBL1139365, “Inhibition of MDR1 activity in vitro by a novel class of diltiazem analogues: toward new candidates” (J Med Chem, 2009)
Blank lines part the entries; values can stand above or below the compound they belong to. The source made the active and inactive calls. No cut-off for these calls is given here.

Columns and labels:
[1] = test system: A2780; assay: Antiproliferative activity against human A2780 cells at 2.1 uM after 3 days by MTT assay; format: functional; conditions: A2780, 72 h
[2] = test system: A2780 ADR; assay: Reversal of P-gp 170-mediated multidrug resistance in human A2780/DX3 cells assessed as increase in intracellular doxorubicin accumulation at 5 times IC5 pretreated for 2 hrs before doxorubicin administration measured after 2 hrs by flow cytometry; format: cell-based
How it was run: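 A2780/DX3 cells (kept in 0.1 μM doxorubicin, drug withdrawn 2–3 days before use) seeded in flasks, grown 24 h to 75–85% confluence. Modulator given at five times the 5%-growth-inhibition concentration for 2 h, then 10 μM doxorubicin for 2 h more. Cells trypsinized, fixed in 3.7% paraformaldehyde/2% sucrose in PBS. Flow cytometry, 488 nm excitation, 575 nm bandpass. Read-out is MFI, with % increase taken from the MFI ratio to doxorubicin alone.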

[3] = test system: A2780; assay: Antiproliferative activity against human A2780 cells after 3 days by MTT assay; format: functional, cell-based; conditions: for IC50: Homo sapiens, A2780, 72 h
How it was run: (§1)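 Cells plated 6–8 h in 96-well plates. Compound alone, in duplicate at ≥5 concentrations (3-fold serial dilutions, top 100 μM), with final DMSO […] after predilution in FCS. After 3 days, MTT 4 h at 37 °C, formazan dissolved in DMSO, A540. IC50 taken from single dose–response curves; 3–4 experiments. A2780/DX3 kept doxorubicin-free 2–3 days beforehand.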

[4] = test system: A2780 ADR; assay: Reversal of P-gp 170-mediated multidrug resistance in human A2780/DX3 cells assessed as reduction in doxorubicin IC50 at IC5 pretreated for 6 hrs before doxorubicin administration measured after 3 days by MTT assay; format: cell-based; design: scale not given: the % may be the effect or the level left
How it was run: (§2)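 A2780/DX3 cells went into medium holding the modulator at its MTT-derived 0% or 5% growth-inhibition concentration. Doxorubicin (30–0.048 μM serial dilutions, modulator kept constant) was added 6 h later. MTT (2 mg/mL) was added after 3 days for 4 h at 37 °C, formazan dissolved in DMSO, A540 read. IC50 came from dose–response curves, repeated 4–6 times. % reduction is versus doxorubicin alone in the same experiment. Kruskal–Wallis/Mann–Whitney tests.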

[5] = test system: A2780 ADR; assay: Reversal of P-gp 170-mediated multidrug resistance in human A2780/DX3 cells assessed as reduction in doxorubicin IC50 at IC0 pretreated for 6 hrs before doxorubicin administration measured after 3 days by MTT assay; format: cell-based; design: scale not given: the % may be the effect or the level left; how it was run: as §2
[6] = Antiproliferative activity against human A2780/DX3 cells after 3 days by MTT assay; format: functional, cell-based; conditions: for IC50: Homo sapiens, A2780/DX3, 72 h; how it was run: as §1
[7] = Antiproliferative activity against human A2780/DX3 cells at 1.5 uM after 3 days by MTT assay; format: functional; conditions: A2780/DX3, 72 h
[8] = Down regulation of P-gp 170 expression in human A2780/DX3 cells after 72 hrs by flow cytometry; format: functional, cell-based
How it was run: (§3)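 Cells exposed 72 h to compound at concentrations giving 5% or 0% growth inhibition. Then washed in PBS/2% FCS; 2.5 × 10^5 cells stained at 4 °C with anti-Pgp MM4.17 monoclonal, then FITC goat anti-mouse IgG, and analysed by flow cytometry.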

[9] = test system: A2780; assay: Down regulation of P-gp 170 expression in human A2780 cells after 72 hrs by flow cytometry; format: functional, cell-based; how it was run: as §3
[10] = test system: A2780 ADR; assay: Reversal of P-gp 170-mediated multidrug resistance in human A2780/DX3 cells assessed as increase in intracellular doxorubicin accumulation at 5 times IC5 pretreated for 2 hrs before doxorubicin administration measured after 2 hrs by epifluorescent microscopic analysis; format: cell-based
How it was run: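 A2780/DX3 cells on chamber slides at 75–85% confluence, pretreated 2 h with compound at five times the concentration giving 5% growth inhibition. Doxorubicin 10 μM then added for 2 h. Cells washed in cold PBS, fixed in 3.7% paraformaldehyde/2% sucrose, mounted and imaged by epifluorescence at 20X. Untreated and compound-only controls included.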

[11] = test system: A2780; assay: Antiproliferative activity against human A2780 cells at 0.6 uM after 3 days by MTT assay; format: functional; conditions: A2780, 72 h
[12] = Antiproliferative activity against human A2780/DX3 cells at 1.2 uM after 3 days by MTT assay; format: functional; conditions: A2780/DX3, 72 h
[13] = test system: A2780; assay: Antiproliferative activity against human A2780 cells at 9.4 uM after 3 days by MTT assay; format: functional; conditions: A2780, 72 h
[14] = Antiproliferative activity against human A2780/DX3 cells at 4.2 uM after 3 days by MTT assay; format: functional; conditions: A2780/DX3, 72 h
[15] = Antiproliferative activity against human A2780/DX3 cells at 3.0 uM after 3 days by MTT assay; format: functional; conditions: A2780/DX3, 72 h
[16] = test system: A2780; assay: Antiproliferative activity against human A2780 cells at 13.1 uM after 3 days by MTT assay; format: functional; conditions: A2780, 72 h
[17] = test system: A2780; assay: Antiproliferative activity against human A2780 cells at 1.2 uM after 3 days by MTT assay; format: functional; conditions: A2780, 72 h
[18] = Antiproliferative activity against human A2780/DX3 cells at 1.0 uM after 3 days by MTT assay; format: functional; conditions: A2780/DX3, 72 h
[19] = Antiproliferative activity against human A2780/DX3 cells at 1.88 uM after 3 days by MTT assay; format: functional; conditions: A2780/DX3, 72 h
[20] = test system: A2780; assay: Antiproliferative activity against human A2780 cells at 0.23 uM after 3 days by MTT assay; format: functional; conditions: A2780, 72 h
[21] = test system: A2780; assay: Antiproliferative activity against human A2780 cells at 1.97 uM after 3 days by MTT assay; format: functional; conditions: A2780, 72 h
[22] = Antiproliferative activity against human A2780/DX3 cells at 0.84 uM after 3 days by MTT assay; format: functional; conditions: A2780/DX3, 72 h
[23] = test system: A2780; assay: Antiproliferative activity against human A2780 cells at 10 uM after 3 days by MTT assay; format: functional; conditions: A2780, 72 h
[24] = Antiproliferative activity against human A2780/DX3 cells at 6.2 uM after 3 days by MTT assay; format: functional; conditions: A2780/DX3, 72 h
[25] = Antiproliferative activity against human A2780/DX3 cells at 2.25 uM after 3 days by MTT assay; format: functional; conditions: A2780/DX3, 72 h
[26] = test system: A2780; assay: Antiproliferative activity against human A2780 cells at 15.4 uM after 3 days by MTT assay; format: functional; conditions: A2780, 72 h

IC50 [3]: > 100 µM
Compound: CC1=CSC(O)(c2ccc([N+](=O)[O-])cc2)c2noc(=O)n21 (configuration not stated)
inhibition at 2.1 µM [1]: 0% | Activity [2]: < 48% | IC5 [3]: 7.7 µM | Activity [4]: -10% | Activity [5]: 26% | IC5 [6]: 2.9 µM | IC50 [6]: > 100 µM | inhibition at 1.5 µM [7]: 0%

IC50 [3]: > 100 µM
Compound: O=c1onc2n1C=CSC2(O)c1ccccc1 (configuration not stated)
Activity [8]: inactive | Activity [2]: inactive | IC5 [3]: 4.4 µM | Activity [9]: inactive | Activity [4]: -18% | Activity [5]: -36% | Activity [10]: inactive | inhibition at 0.6 µM [11]: 0% | IC5 [6]: 32.1 µM | IC50 [6]: > 100 µM | inhibition at 1.2 µM [12]: 0%

IC50 [3]: 148 µM
Compound: COC1(c2ccc(Br)cc2)SC=C(C)n2c1noc2=O (configuration not stated)
inhibition at 9.4 µM [13]: 0% | Activity [2]: < 48% | IC5 [3]: 21.6 µM | inhibition at 4.2 µM [14]: 0% | Activity [4]: -9% | Activity [5]: -9% | IC5 [6]: 8.9 µM | IC50 [6]: > 100 µM

IC50 [3]: 166 µM
Compound: COC1(c2ccc(Cl)cc2)SC=C(C)n2c1noc2=O (configuration not stated)
Activity [2]: < 48% | IC5 [3]: 28.4 µM | inhibition at 3 µM [15]: 0% | IC5 [6]: 11.7 µM | IC50 [6]: 113 µM | inhibition at 13.1 µM [16]: 0%

IC50 [3]: 82 µM
Compound: CCCCOC1(c2ccc(Br)cc2)SC=C(C)n2c1noc2=O (configuration not stated)
inhibition at 1.2 µM [17]: 0% | Activity [2]: < 48% | inhibition at 1 µM [18]: 0% | IC5 [3]: 7.7 µM | Activity [4]: 3% | Activity [5]: 3% | IC5 [6]: 3.2 µM | IC50 [6]: 78 µM

IC50 [3]: > 100 µM
Compound: CCCCCCCCCCCCCCCCCCOC1(c2ccc(Br)cc2)SC=C(C)n2c1noc2=O (configuration not stated)
Activity [2]: < 48% | IC5 [3]: 0.9 µM | Activity [4]: -22% | Activity [5]: -21% | inhibition at 1.88 µM [19]: 0% | IC5 [6]: 4.9 µM | IC50 [6]: > 100 µM | inhibition at 0.23 µM [20]: 0%

IC50 [3]: > 100 µM
Compound: CC1=CSC(O)(c2cccc(Cl)c2)c2noc(=O)n21 (configuration not stated)
Activity [2]: < 48% | IC5 [3]: 24.3 µM | Activity [4]: 7% | inhibition at 1.97 µM [21]: 0% | Activity [5]: 7% | inhibition at 0.84 µM [22]: 0% | IC5 [6]: 3.89 µM | IC50 [6]: > 100 µM

IC50 [3]: > 100 µM
Compound: CC1=CSC(O)(c2ccccc2)c2noc(=O)n21 (configuration not stated)
inhibition at 10 µM [23]: 0% | Activity [2]: < 48% | IC5 [3]: 100 µM | Activity [4]: -2% | Activity [5]: -16% | inhibition at 6.2 µM [24]: 0% | IC5 [6]: 49.4 µM | IC50 [6]: > 100 µM

IC50 [3]: > 100 µM
Compound: COc1ccc(C2(O)SC=C(C)n3c2noc3=O)cc1 (configuration not stated)
Activity [2]: < 48% | IC5 [3]: 40.1 µM | Activity [4]: 12% | inhibition at 2.25 µM [25]: 0% | Activity [5]: 10% | inhibition at 15.4 µM [26]: 0% | IC5 [6]: 26.7 µM | IC50 [6]: > 100 µM
